Source: PubChem (several laboratories)
Most compounds without a hit are left out; they make up all but 8.9% or so of the library.
MT stabilizer: microtubule stabilization, imaging screen | HeLa tubulin immunostaining HCS, 24 h; share of cells brighter than vehicle mean+2SD | % tubulin-high responders, % at 10 µM | 0.83% of 200,000 active | AID 2205;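 active means plate Z-score above 3 for both tubulin-high and condensed-nucleus cell shares, with cell loss under 80%, at 10 µM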;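 further: anti alpha tubulin signal scored within the nucleus-defined area of each cell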
bCat nuc transl: alters nuclear translocation of beta-catenin in HeLa cells | immunofluorescence imaging | nuclear translocation activity, % at 5 µM | 0.3% of 190,000 active;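 active means nuclear translocation activity above 50% at 5 µM, with a well cell count of 50 or more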;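 further: per-cell ratio of nuclear to cytoplasmic median beta-catenin stain intensity; plate controls were DMSO negative control for no effect and GSK-3 inhibitor IX positive control for full effect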
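System: HeLa cells, endogenous beta-catenin; compound dosing: 5 µM primary single dose, 0.1% DMSO, 0.02–20 µM confirmation series; incubation: 24 h compound exposure at 37°C, 5% CO2; signal: beta-catenin immunofluorescence imaging with DAPI; evaluation: % activation, nuclear-to-cytoplasmic median beta-catenin signal ratio per cell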
HSV augment: increases HSV replication in cells | HSV replication augmentation in cells, fold increase | maximum fold increase | 0.005% of 220,000 active; in the data active means maximum fold increase above about 1.5; tested in PC3 cells
Dynein transport: dynein cargo transport inhibition; 3617.4 mouse cells, GR-EGFP nuclear translocation imaging; test concentration mostly 20 µM; stimulated with dexamethasone, 1 µM; hits give low values; z-score, hits read low; 0.47% of 220,000 active;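 active means plate z-score of nuclear minus cytoplasmic receptor signal below a set negative limit, without overly bright fluorescence or cell loss, cut at about -3.5 in these data, passing the limit was not always enough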;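 further: z-score of nuclear minus cytoplasmic ring GR-EGFP intensity difference per well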
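Buffer or medium: tetracycline-free induction medium containing charcoal-stripped FBS / Reagent: dexamethasone agonist, 1.0 µM final, for 30 min / Technique: automated 10x imaging of fixed Hoechst-stained cells / Times: induction 48 h, compound 1 h, agonist 30 min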
L major viab: inhibitors of Leishmania major promastigote growth; 9% of 200,000 active; Leishmania major promastigotes, resazurin fluorescence viability; inhibition, % at 10 µM; in the data active means inhibition above about 50%;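 further: promastigotes grown with compound for 44 hours at 28 °C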
Numbers without * were called inactive; i = inactive; . = not tested or not shown.

SMILES	MT stabilizer	bCat nuc transl	HSV augment	Dynein transport	L major viab
CCN(CC)CCN1C(=O)c2ccccc2NC1c1ccc(Br)cc1 (stereo not given)	4	0	i	-0.18	97*
COc1cc(C2Nc3ccc4ncccc4c3C3=C2C(=O)CC(C)(C)C3)cc(OC)c1O (stereo not given)	3	-5	i	0.27	4
Cc1ccc2nc(C(F)(F)F)c(C#N)c(N)c2c1	5	.	i	0.41	68*
Cc1ccc(NCC(=O)Nc2cccc(S(=O)(=O)N(C)C)c2)c(Cl)c1	1	1	i	-0.92	75*
CC(C)CN1C(=O)/C(=C(/C#N)C(=O)NC2CCCCC2)c2ccccc21	2	5	i	-0.092	97*
COc1ccc(/C=C(\C#N)C(=O)OCC(=O)NCc2ccc(Cl)cc2)cc1	2	.	i	0.36	59*
COc1ccc(/C=C(\NC(=O)c2ccccc2)C(=O)N/N=C/c2sccc2C)cc1	7	-1	i	0.39	3
COC(=O)c1c(O)cc(C(C)(C)C)n(-c2ccc(F)cc2)c1=O	3	-2	i	0.33	63*
CC(C)N(Cc1nc(-c2ccccc2)no1)C(=O)COc1ccccc1	6	.	i	0.81	0
COc1ccc(-c2nn(-c3ccccc3)cc2/C=N/Nc2ccc(S(N)(=O)=O)cc2[N+](=O)[O-])cc1OC	4	4	i	0.99	14
CCn1c(SCC(N)=O)nc2cc(S(=O)(=O)N3CCOCC3)ccc21	4	-2	i	0.39	-5
C=CCOc1c(Br)cc(CNc2ccc(NC(=O)CCC)cc2)cc1OCC	2	.	i	2.1	87*
Cc1c(NC(=O)OCCSc2nc(N(C)C)nc(N(C)C)n2)sc(=S)n1C	2	1	i	-0.071	8
CCOC(=O)c1ccc(NC(=O)CN2CCc3ccccc3C2)cc1	3	.	i	-0.97	-10
CCOC(=O)N1CCC(N2CCN(Cc3ccc(F)c(F)c3)C(CCO)C2)CC1 (stereo not given)	2	0	i	0.59	84*
CCOc1cc(CNCc2ccncc2)cc(Br)c1OCc1ccc(F)cc1	3	2	i	-0.099	93*
CC(C)(C)NS(=O)(=O)c1ccc2nc(NC(=O)Cc3cccs3)sc2c1	21	0	i	-0.3	95*
CCC(C)NCCOCCOc1ccc(Cl)cc1Br (stereo not given)	4	2	i	1.7	96*
COc1cccc(N2C(=O)CC(NNC(=O)c3cccs3)C2=O)c1 (stereo not given)	3	2	i	0.063	63*
CSc1ccccc1C(=O)C1CCCN(S(=O)(=O)N(C)C)C1 (stereo not given)	2	-2	i	2.2	89*
COc1ccc(NS(=O)(=O)c2cccc(C(=O)N/N=C/c3cccs3)c2)cc1	2	.	i	-0.42	53*
CCOC(=O)C1(CCOc2ccccc2)CCN(Cc2ccncc2)CC1	4	1	i	-0.18	86*
CCN(CC)c1ccc(S(=O)(=O)N2CCOCC2)cc1NC(=O)CN1CCc2ccccc2C1	2	0	i	-0.64	17
CCc1nnc(NS(=O)(=O)c2ccc(N=Cc3c(C)[nH]n(-c4ccc(C)c(C)c4)c3=O)cc2)s1	2	-2	i	0.12	-6
CS(=O)(=O)N1CCN(C2Cc3ccccc3C2)CC1	1	.	i	-0.87	36
SMILES	MT stabilizer	bCat nuc transl	HSV augment	Dynein transport	L major viab
CCOC(=O)C1=C(C)NC(C)=C(C(=O)OCC)C1c1cc2ccc(C)cc2[nH]c1=O	45*	.	i	-0.36	25
Cc1c(CN2CCC(CO)(Cc3ccccc3)CC2)c2ccccc2n1C	2	0	i	0.48	40
C=CCOc1cccc(/C=N/NC(=O)CN(c2cc(Cl)ccc2OC)S(=O)(=O)c2ccc(C)c([N+](=O)[O-])c2)c1	2	-3	i	0.5	99*
COc1cccc(CNC(=O)Cn2cccc2)c1	3	.	.	0.25	-4
Cn1c(=O)cc(SCC(=O)N2CCN(c3ccccn3)CC2)c2ccccc21	5	3	i	-0.26	14
COC(=O)Nc1ccc(S(=O)(=O)N2CCCc3ccccc32)cc1	19*	-1	i	-0.28	42
O=C(CCC(=O)OCC(=O)c1ccc(C(F)(F)F)cc1)OCC(=O)c1ccc(C(F)(F)F)cc1	.	1	i	-0.62	.
O=[N+]([O-])c1cc(C(F)(F)F)cc([N+](=O)[O-])c1N1CCN(S(=O)(=O)c2ccccc2)CC1	4	2	i	-0.56	51*
COCC(C)NC(=O)c1oc2c(c1C)C1(CCC2)SCCS1 (stereo not given)	4	-2	i	-0.45	2
CCNc1ccc(C(=O)Nc2ccc3nc(C)sc3c2)cc1[N+](=O)[O-]	4	3	i	-0.5	5
O=C(CSc1cccc[n+]1[O-])c1cc(Cl)ccc1Cl	2	1	i	-2.1	99*
COc1ccc2cc(C(=O)C3CCCN(C(=O)c4snnc4C)C3)ccc2c1 (stereo not given)	5	0	i	0.17	7
O=C(OCC(=O)N1CCN(S(=O)(=O)c2ccc(Cl)cc2)CC1)c1ccc([N+](=O)[O-])o1	2	-4	i	-0.51	57*
C=CCNC(=S)NNC(=O)c1csc(C)c1C	4	-1	i	-0.51	-2
OCCN1CCN(C2Cc3cc(Cl)ccc3Sc3ccc(Cl)cc32)CC1 (stereo not given) (tested in a mixture with another compound)	3	1	.	-1.3	55*
CC1CCCCN1CC(=O)Nc1ccc(Oc2ccccc2)cc1 (stereo not given)	3	.	i	-0.54	96*
O=C(Nc1nnc(-c2cccs2)o1)C1CC1	1	-1	.	-0.36	-3
COc1ccc(C(=O)Oc2c(CN3CCOCC3)cc(Cl)c3cccnc23)cc1OC	1	.	i	-0.84	97*
CC(NC(=O)CN(c1cccc(C(F)(F)F)c1)S(=O)(=O)c1ccc(Cl)c([N+](=O)[O-])c1)c1ccccc1 (stereo not given)	3	-1	i	-1.6	50*
N#Cc1ccccc1NC(=O)CSC1=Nc2ccccc2C2CC=NN12 (stereo not given)	3	-3	.	-2.3	17
CC(C)(C)n1nnnc1C(c1cccs1)N1CCN(Cc2ccccc2)CC1 (stereo not given)	2	.	i	-0.17	23
O=S(=O)(NCc1ccccc1)c1ccc(S(=O)(=O)N2CCCCC2)cc1	2	-8	i	-0.5	-2
CCn1c(SCC(=O)NCC2CCCO2)nnc1-c1c[nH]c2ccccc12 (stereo not given)	3	2	i	0.18	-2
Cc1cccc(OCC(=O)NCCN2CCOCC2)c1	4	1	i	-0.4	-2
CC(C)NC(=O)NC(=O)CSc1ncccn1	5	-3	i	-0.81	-2
c1ccc(CNc2nc(N3CCN(Cc4ccccc4)CC3)nc3ccccc23)cc1	.	4	i	-0.45	.
Cc1sc2nc(CSc3ccccc3)nc(NCCN(C)C)c2c1C	3	-1	i	-0.58	92*
Cn1c(=O)n(Cc2ccccc2Br)c2ccccc21	2	0	i	-0.7	0
